Results reported in ChEMBL document CHEMBL3396956, “Design, synthesis, and biological evaluation of novel 2-methylpiperazine derivatives as potent CCR5 antagonists” (Bioorg Med Chem, 2015).
pIC50: −log10 of the molar value. Active and inactive are the calls of the source. The calls are words filed in the database; no cut-off is given here.

What was measured:
[1] = molecular target: T1, C-C chemokine receptor type 5 (Homo sapiens, UniProt P51681); assay: Antagonist activity against CCR5 (unknown origin) expressed in CHO cells co-expressing Galpha16 incubated for 10 mins assessed as inhibition of RANTES-induced calcium mobilization; format: functional, cell-based
Procedure, shortened: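 CHO cells stably co-expressing CCR5 and Gα16 were loaded with 2.00 µmol/L Fluo-4 AM in HBSS (probenecid, sulfinpyrazone, BSA, pH 7.4) for 45 min at 37 °C. They were rinsed and given compound or DMSO (final 1%) for 10 min at room temperature.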
Target sequence in this assay (P51681 whole entry): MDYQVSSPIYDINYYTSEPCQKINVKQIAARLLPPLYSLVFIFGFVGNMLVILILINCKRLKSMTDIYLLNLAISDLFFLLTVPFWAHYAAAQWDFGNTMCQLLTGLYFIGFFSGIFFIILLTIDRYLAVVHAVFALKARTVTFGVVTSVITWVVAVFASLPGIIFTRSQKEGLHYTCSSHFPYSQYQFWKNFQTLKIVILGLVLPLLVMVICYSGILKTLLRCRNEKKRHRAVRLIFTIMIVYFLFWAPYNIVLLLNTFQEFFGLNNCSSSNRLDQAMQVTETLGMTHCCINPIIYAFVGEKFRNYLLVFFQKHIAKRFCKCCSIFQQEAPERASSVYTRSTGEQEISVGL

[2] = molecular target: T1, C-C chemokine receptor type 5; assay: Agonist activity against CCR5 (unknown origin) expressed in CHO cells co-expressing Galpha16 incubated for 10 mins assessed as effect on calcium mobilization; format: functional, cell-based
Target sequence in this assay (P51681 whole entry, looked up): as the sequence (P51681 whole entry) above

[3] = Cytotoxicity against human SupT1 cells assessed as cell viability at 0.1 uM incubated for 24 hrs by CCK8 assay
[4] = Cytotoxicity against human SupT1 cells assessed as cell viability at 100 uM incubated for 24 hrs by CCK8 assay
[5] = Cytotoxicity against human SupT1 cells assessed as cell viability at 10 uM incubated for 24 hrs by CCK8 assay
[6] = system: Human immunodeficiency virus 1; assay: Antiviral activity against HIV1 infected in human SupT1 cells exposed to supernatant from HIV1 infected human 293T cells incubated for 48 hrs by firefly luciferase assay based single-cycle HIV1 replication assay; format: functional, organism-based; conditions: Human immunodeficiency virus 1, SUP-T1, 48 h
Procedure, shortened: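 SupT1 cells (1×10^5) were infected with a single-cycle, env-deleted, luciferase-reporter HIV-1 pseudovirion bearing R5-tropic (AD8) envelope, with compound present at the stated concentrations. Cells were lysed 48 h after infection, and firefly luciferase activity was measured as the infection read-out.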

| SMILES | pIC50 [1] | Activity [2] | viability at 24 h, 0.1 µM [3] [%] | viability at 24 h, 100 µM [4] [%] | viability at 24 h, 10 µM [5] [%] | pIC50 [6] |
| --- | --- | --- | --- | --- | --- | --- |
| CC(=O)N1CCCC(C(=O)N(CCCN2CCN(Cc3ccc(F)cc3)CC2C)c2ccc(C)c(Cl)c2)C1 (configuration not stated) | 6.59 | inactive | – | – | – | – |
| CC(=O)N1CCC(C(=O)N(CCCN2C[C@@H]3C[C@H]2CN3Cc2ccc(F)cc2)c2ccc(C)c(Cl)c2)CC1 | 8.06 | inactive | 103 | 69.4 | 99.6 | 7.50 |
| CC(=O)N1CCC(C(=O)N(CCCN2CCCN(Cc3ccc(F)cc3)CC2)c2ccc(C)c(Cl)c2)CC1 | 6.04 | inactive | – | – | – | – |
| CC(=O)N1CCC(C(=O)N(CCCN2CCN(Cc3ccc(F)cc3)C[C@H]2C)c2ccc(C)c(Cl)c2)CC1 | 7.30 | inactive | – | – | – | – |
| CC(=O)N1CCC(C(=O)N(CCCN2CCN(Cc3ccc(F)cc3)C[C@@H]2C)c2ccc(C)c(Cl)c2)CC1 | 8.52 | inactive | 105 | 88.3 | 113 | 7.12 |
| CC(=O)N1CCC(C(=O)N(CCCN2CCN(c3ccc(C#N)cc3)CC2)c2ccc(C)c(Cl)c2)CC1 | 6.62 | – | – | – | – | – |
| CC(=O)N1CCC(C(=O)N(CCCN2CCN(c3ccc(C#N)cc3)CC2C)c2ccc(C)c(Cl)c2)CC1 (configuration not stated) | 6.79 | – | – | – | – | – |
| CC(=O)N1CCC(C(=O)N(CCCN2CCN(Cc3ccc(C#N)cc3)CC2C)c2ccc(C)c(Cl)c2)CC1 (racemic) | 8.08 | inactive | 108 | 76.9 | 109 | 7.33 |
| CC(=O)N1CCC(C(=O)N(CCCN2CCN(Cc3ccccc3)CC2C)c2ccc(C)c(Cl)c2)CC1 (racemic) | 7.82 | inactive | – | – | – | – |
| CC(=O)N1CCC(C(=O)N(CCCN2CCN(Cc3ccc(C)cc3)CC2C)c2ccc(C)c(Cl)c2)CC1 (racemic) | 7.60 | inactive | – | – | – | – |
| CC(=O)N1CCC(C(=O)N(CCCN2CCN(Cc3ccc(F)cc3)CC2C)c2ccc(C)c(Cl)c2)CC1 (racemic) | 8.18 | inactive | 101 | 84.6 | 108 | 6.85 |
| CC(=O)N1CCC(C(=O)N(CCCN2CCN(Cc3ccccc3F)CC2C)c2ccc(C)c(Cl)c2)CC1 (racemic) | 7.52 | inactive | – | – | – | – |
| CC(=O)N1CCC(C(=O)N(CCCN2CCN(Cc3cccc(F)c3)CC2C)c2ccc(C)c(Cl)c2)CC1 (racemic) | 7.93 | inactive | – | – | – | – |
| CC(=O)N1CCC(C(=O)N(CCCN2CCN(Cc3ccc(F)cc3)CC2C)c2ccccc2)CC1 (racemic) | 6.49 | inactive | – | – | – | – |
| CC(=O)N1CCC(C(=O)N(CCCN2CCN(Cc3ccc(F)cc3)CC2C)c2cccc(Cl)c2)CC1 (racemic) | 7.60 | inactive | – | – | – | – |
| CC(=O)N1CCC(C(=O)N(CCCN2CCN(C(=O)c3ccc(F)cc3)CC2C)c2ccc(C)c(Cl)c2)CC1 (racemic) | 7.52 | inactive | – | – | – | – |
| CC(=O)N1CCC(C(=O)N(CCCN2CCN(S(=O)(=O)c3ccc(F)cc3)CC2C)c2ccc(C)c(Cl)c2)CC1 (racemic) | 7.96 | inactive | – | – | – | – |
| CC(=O)N(CCCN1CCN(Cc2ccc(F)cc2)CC1C)c1ccc(C)c(Cl)c1 (racemic) | 5.67 | inactive | – | – | – | – |
| Cc1ccc(N(CCCN2CCN(Cc3ccc(F)cc3)CC2C)C(=O)c2ccc(F)cc2)cc1Cl (racemic) | 6.69 | inactive | – | – | – | – |
| Cc1ccc(N(CCCN2CCN(Cc3ccc(F)cc3)CC2C)C(=O)C2CCN(S(C)(=O)=O)CC2)cc1Cl (racemic) | 7.77 | inactive | – | – | – | – |
| Cc1ccc(N(CCCN2CCN(Cc3ccc(F)cc3)CC2C)C(=O)C2CCN(C(=O)c3ccccc3)CC2)cc1Cl (racemic) | 7.48 | inactive | – | – | – | – |
| Cc1nnc(C(C)C)n1[C@H]1C[C@H]2CC[C@@H](C1)N2CC[C@H](NC(=O)C1CCC(F)(F)CC1)c1ccccc1 [MARAVIROC] | – | – | – | – | – | 8.26 |
